# High-throughput results: PubChem, Broad Institute
# Sampled rows, rich in hits. Any-hit rate of the full collection: about 2%.
# Ecoli rRNA inh – selective bacterial rRNA inhibition in E. coli; E. coli WT GFP vs humanized-ribosome RFP mutants, fluorescence, 24 h; active compounds read low; DMSO median 0, no signal -100; GFP signal change (wild-type ribosome), % (test concentration not listed); 1.6% of 350,000 active;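 active = significant combined selectivity score with lowered wild-type GFP, culture density cut under 30%, mutant RFP and density less affected; inactive = any of these conditions unmet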
# RAD52 anneal inh – blocks human RAD52 DNA annealing. P43351. recombinant RAD52 DNA annealing, FRET fluorescence. inhibition, % at 18.7 µM. 0.46% of 360,000 active. AID 651710;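 active = every replicate showing at least 50% inhibition; inconclusive = mean inhibition at least 50% but not in every replicate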
# XiGFP reactiv – reactivates the inactive X chromosome in mouse fibroblasts. XiGFP mouse fibroblasts, % GFP-positive cells imaging, 3 d; cells co-treated with 5-aza-dC sensitizer; scaled so ellipticine positive control = 100%. activation, % at 7.58 µM. 0.055% of 360,000 active;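 active = mean normalized replicate activation at least 10% and every replicate at or above 10%; inconclusive = only one of the two criteria met; inactive = mean below 10% and not all replicates reach 10%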;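 also: 0% = median of on-plate neutral control wells and 100% = ellipticine 6 µM median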
#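 Assay system: SV40-immortalized XiGFP fibroblast cells, line 68-5-11; buffer or medium: DMEM plus 5-aza-dC sensitizer; compound: one concentration, pinned; timing: compounds 3 days, fix/stain 15 min at room temperature; benchmarks: positive control ellipticine, 6 µM final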
# PglD inh – inhibitors of Campylobacter jejuni PglD acetyltransferase; purified PglD enzyme, DTNB colorimetric CoA detection; 0.098% of 360,000 active; AID 602405; inhibition, % at 12.5 µM; in the data active = inhibition above about 16%, passing the limit was not always enough; inconclusive = no clear call, values can overlap the other calls
# RAD54 branch – inhibitors of human RAD54 branch migration; Q92698; RAD54 Holliday junction branch migration, FAM/BHQ fluorescence; inhibition, % at 10.4 µM; 0.14% of 360,000 active;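 active = mean normalized replicate activity at least 40 and at least half of replicates scoring 40 or more; inconclusive = only one of the two criteria met; inactive = mean below 40 and under half of replicates reaching 40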;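 also: 0% = median of neutral control wells and 100% = median of positive control wells; inhibitors cause a drop in the FAM fluorescence signal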
# E-selectin induc – induces E-selectin expression in human endothelial cells | P16581 | 0.37% of 260,000 active | AID 686992 | activation, % at 7.58 µM | HUVEC E-selectin immunofluorescence imaging; normalized: neutral wells 0, TNF-alpha wells 100;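 active = mean E-selectin-positive cell signal at least 10% of the positive control, reached in at least 60% of replicates, without over 20% cell loss; inconclusive = no rule given, readout overlaps actives, possibly toxicity-flagged; inactive = the rest, including those meeting only one limit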
# Target sequence (P16581 whole entry, looked up): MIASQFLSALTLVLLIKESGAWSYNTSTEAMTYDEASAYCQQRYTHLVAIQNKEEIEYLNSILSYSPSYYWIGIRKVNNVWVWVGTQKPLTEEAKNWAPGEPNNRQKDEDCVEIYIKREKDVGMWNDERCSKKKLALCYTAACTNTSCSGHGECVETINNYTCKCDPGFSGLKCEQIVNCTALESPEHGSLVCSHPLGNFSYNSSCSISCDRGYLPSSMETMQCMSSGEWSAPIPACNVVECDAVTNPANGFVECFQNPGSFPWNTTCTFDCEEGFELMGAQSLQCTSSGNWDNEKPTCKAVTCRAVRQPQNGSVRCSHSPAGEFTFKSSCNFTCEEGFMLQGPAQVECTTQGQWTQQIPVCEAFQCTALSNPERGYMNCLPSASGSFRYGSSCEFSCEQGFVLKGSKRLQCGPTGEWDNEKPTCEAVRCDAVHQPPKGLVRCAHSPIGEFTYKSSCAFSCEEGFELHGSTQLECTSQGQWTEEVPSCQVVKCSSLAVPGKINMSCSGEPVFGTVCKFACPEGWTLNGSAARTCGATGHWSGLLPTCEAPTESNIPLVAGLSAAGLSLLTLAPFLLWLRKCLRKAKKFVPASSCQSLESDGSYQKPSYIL
#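 Test system – human umbilical vein endothelial cells (HUVEC), E-selectin induction · Input – 3,000 HUVEC seeded per well · Buffer or medium – EGM-2, gelatin · Compound dosing – single-point compound dose · Detection – immunofluorescence imaging · Measure – percent E-selectin-positive cells · Controls – TNF-alpha high, DMSO low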
# Numbers without * were called inactive; i = inactive; ? = inconclusive; / = no result given; ! = not active in a repeat.
SMILES,Ecoli rRNA inh,RAD52 anneal inh,XiGFP reactiv,PglD inh,RAD54 branch,E-selectin induc
COc1ccc(-c2ccc(C3[C@@H]4CN(Cc5cccc(OC)c5)C[C@H]3N4)cc2)cc1 (stereo partly specified),-56,67*,0,/,/,0
COc1ccc(-c2n[nH]c(=S)n2-c2cc(OC)ccc2OC)cc1,-4,-14,0,2,3,3
Fc1cccc(CN2[C@@H]3CNC[C@H]2C3c2ccc(-c3cccc(F)c3)cc2)c1 (stereo partly specified),-54,51*!,0,/,/,-1
Cc1ccc(S(=O)(=O)Nc2ccc3c(c2)C(=O)N([C@H](C)CO)C[C@@H](C)[C@H](CN(C)C(=O)Nc2ccccc2)O3)cc1,1,2,0,1,-4,10
CCOc1ccc(-c2c[n+]3c(n2-c2ccccc2)CCCCC3)cc1,-39*,-6,0,/,/,0
O=C(NCCc1ccccc1)c1[nH]c(C(F)(F)F)nc1-c1ccccc1,0,-7,0,-3,10,0
O=C(C/C=N\OCc1ccc([N+](=O)[O-])cc1)Nc1ccccc1,-2,8,0,5,4,0
C[C@H]1CN([C@@H](C)CO)C(=O)c2ccccc2-c2ccccc2CO[C@H]1CN(C)C(=O)Nc1ccc2c(c1)OCO2,0,-8,-1,1,5,-3
C[C@@H]1CCCCO[C@H](CN(C)C(=O)C2CCCCC2)[C@H](C)CN([C@H](C)CO)C(=O)c2cc(NS(=O)(=O)c3ccc(F)cc3)ccc2O1,-4,-3,0,-2,-5,0
O=C(C[C@@H]1CC[C@@H](NC(=O)c2ccncc2)[C@H](CO)O1)NCc1ccncn1,3,2,0,/,/,0
CC(=O)c1sc(N/N=C/c2cccc(O)c2)nc1C,-21*,-8,0,-5,11,0
Cc1c(Cl)cccc1NC(=S)N1CCN(C(=O)c2ccco2)CC1,-28*,-5,0,-2,6,/
COc1cccc(/C=N/NC(=O)c2cc(-c3cccn3C)n[nH]2)c1,-24*,5,/,0,7,/
CCCN1C(=O)c2ccc(C(=O)Nc3ccccc3C(=O)O)cc2C1=O,-21*,-7,0,-1,-27,0
CCCC#Cc1ccc([C@@H]2[C@H](CO)N3C(=O)CN(C(=O)CN4CCOCC4)C[C@@H]23)cc1,1,6,0,/,/,0
S=c1[nH]c2ccc(Cl)cc2[nH]1,/,/,/,-1,-2,/
C[C@@H]1CN([C@@H](C)CO)C(=O)c2cc(C#Cc3cccc(F)c3)cnc2O[C@H]1CN(C)C(=O)C1CCC1,0,16,-1,-3,10,-1
CC(C)C#Cc1ccc([C@H]2[C@@H](CO)N3C(=O)CN(C(=O)NC4CCCCC4)C[C@@H]23)cc1,-2,58*,0,/,/,1
CCN1/C(=C/C=C/c2oc3ccc(-c4ccccc4)cc3[n+]2CC)Oc2ccc(-c3ccccc3)cc21,87,i,103*,-1,-304,218*
Cc1noc(C)c1NC(=O)N(C)C[C@@H]1Oc2cc(C#CCC3CCCC3)ccc2S(=O)(=O)N([C@H](C)CO)C[C@@H]1C,-5,99*,0,-3,-4,0
COc1ccc(OCC(=O)NCCC2=CCCCC2)c([N+](=O)[O-])c1,/,8,0,/,/,/
COc1ccc(C2(C)CC(C)(C)Nc3ccccc32)cc1 (stereo unspecified),-29*,4,0,1,6,/
C[C@@H]1CN([C@H](C)CO)C(=O)c2cc(NC(=O)c3ccncc3)ccc2O[C@@H](C)CCCCO[C@H]1CN(C)Cc1ccc(C(=O)O)cc1,4,99*,0,3,-6,0
NC(=O)c1snnc1-c1ccccc1,-1,-15,0,8,16,0
